The source of these data is ChEMBL document CHEMBL3400028, “Evaluation of Aconitum diterpenoid alkaloids as antiproliferative agents” (2015).

Structures are written as SMILES. Where only a bound is given, the exact number is not on record here.

What all share (format): functional
One test concerns A549. Kind of test: Antiproliferative activity against human A549 cells by sulforhodamine B assay. The gist of the method:
(§1)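 Cells in RPMI 1640 (25 mM HEPES, 2 mM L-glutamine, 10% heat-inactivated FBS, antibiotics) at 37 °C, 5% CO2. Seeded at 3–5 × 10³/well with graded concentrations, paclitaxel as assay control, for 72 h. TCA-fixed, stained with 0.04% SRB, dye dissolved in 10 mM Tris, A515 read. GI50 is the concentration halving absorbance versus untreated cells; three or more experiments.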

For the next test, the system named is DU-145. Kind of test: Antiproliferative activity against human DU145 cells by sulforhodamine B assay. The gist of the method:
as §1
A general note: Sulforhodamine B stains cellular protein and so reports cell mass.

The subject of a further test is KB. Kind of test: Antiproliferative activity against human KB cells by sulforhodamine B assay. The gist of the method:
as §1

Test [1] can be described thus: Antiproliferative activity against multidrug-resistant P-gp expressing human KBVIN cells by sulforhodamine B assay. The gist of the method:
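Vincristine-resistant KB subline kept in 100 nM vincristine, then grown 7–10 days without it before testing. RPMI 1640 with 10% FBS, 37 °C, 5% CO2. 3–5 × 10³ cells/well exposed 72 h to a concentration series, paclitaxel as assay control. SRB staining after TCA fixation, A515 read. GI50 is the 50% absorbance reduction versus untreated cells; three or more experiments.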

Test [2] can be described thus: Selectivity ratio of GI50 for human KB cells to GI50 for multidrug-resistant P-gp expressing human KBVIN cells. The gist of the method:
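Ratio of GI50 in parental KB to GI50 in P-gp-overexpressing KB-VIN. […] KB-VIN cells were grown 7–10 days without vincristine before the assay.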

One may read the GI50 as the concentration that inhibits growth by half. A lower GI50 goes with more potent growth inhibition. As for `COC[C@]12CC[C@H](O)[C@]34C(NC1)[C@@](O)([C@@H](OC)[C@H]23)[C@@]1(O)C[C@H](OC)[C@H]2C[C@@H]4[C@@H]1[C@H]2OC`, the GI50 (in the test on A549; in the test on DU-145; with KB; in test [1]) was more than 20 µM in each case. For the same molecule, the RatioGI50 in test [2] is more than 20.

On to `COC[C@]12CN(C)C3[C@@H]4[C@H](OC)[C@H]1[C@@]3([C@@H](OC)C[C@H]2OC(C)=O)[C@@H]1C[C@@]2(O)[C@H](OC(=O)c3ccccc3)[C@@H]1[C@]4(OC(C)=O)[C@@H](O)[C@@H]2OC`, for which the GI50 (with A549; in the test with DU-145; in the test on KB; in test [1]) was more than 20 µM throughout. Further, in test [2], the RatioGI50 was more than 20.

Regarding `CCN1C[C@]2(COC)[C@H](O)C[C@H](OC)[C@]34C1[C@H]([C@H](OC)[C@H]23)[C@]1(OC(C)=O)[C@H]2[C@@H](OC(=O)c3ccc(OC)cc3)[C@](O)(C[C@H]24)[C@@H](OC)[C@@H]1O`, the 50% growth inhibitory concentration (GI50) (with A549; in the test with DU-145; in the test with KB; in test [1]) was more than 20 µM throughout. For the same molecule, the RatioGI50 in test [2] is recorded as more than 20.

Regarding `CCN1C[C@@]2(COC)[C@H]3[C@@H](OC)C=C4[C@H]5[C@@H](OC(=O)c6ccc(OC)cc6)[C@](O)(C[C@H]5[C@@]35C1O[C@@H]2C[C@@H]5OC)[C@@H](OC)[C@@H]4O`, the concentration for 50% growth inhibition (GI50) (in the test on A549; with DU-145; with KB; in test [1]) was more than 20 µM in each case. In test [2], the RatioGI50 is reported as more than 20.

Turning to `CCN1C[C@@]2(COC)[C@H]3[C@@H](OC)[C@H]4C1[C@]3([C@@H](OC)C[C@H]2OC(C)=O)[C@@H]1C[C@@]2(O)[C@H](OC(=O)c3ccc(OC)cc3)[C@@H]1[C@]4(OC(C)=O)[C@@H](OC(C)=O)[C@@H]2OC`, the GI50 (in the test on A549; in the test on DU-145; with KB; in test [1]) was more than 20 µM each time. The RatioGI50 in test [2] is recorded as more than 20.

Regarding `COC[C@]12CN(C)C3[C@@H]4[C@H](OC)[C@H]1[C@@]3([C@@H](OC)C[C@H]2O)[C@@H]1C[C@@]2(O)[C@H](OC(=O)c3ccccc3)[C@@H]1[C@]4(OC(C)=O)[C@@H](O)[C@@H]2OC`, the GI50 (in the test with A549; with DU-145; in the test on KB; in test [1]) was more than 20 µM in each case. Moreover, in test [2], the RatioGI50 is more than 20.

As to `CCN1C[C@]2(COC)CC[C@H](O)[C@]34C1[C@@H]([C@H](OC)[C@H]23)[C@@]1(O)C[C@H](OC)[C@H]2C[C@@H]4[C@@H]1[C@H]2OC(=O)c1ccccc1`, the 50% growth inhibitory concentration (GI50) (in the test with A549; in the test with DU-145; with KB; in test [1]) was more than 20 µM throughout. Further, the RatioGI50 in test [2] was more than 20.

On to `CCN1C[C@]2(COC)[C@H](O)C[C@H](O)[C@]34C1[C@@](O)([C@@H](OC)[C@H]23)[C@@]1(O)C[C@H](OC)[C@H]2C[C@@H]4[C@@H]1[C@H]2O`, for which the GI50 (with A549; with DU-145; in the test on KB; in test [1]) was more than 20 µM in each case. In addition, the RatioGI50 in test [2] is recorded as more than 20.

`CCN1C[C@]2(COC)[C@H](O)C[C@H](OC(C)=O)[C@]34C1[C@@](O)([C@@H](OC)[C@H]23)[C@@]1(O)C[C@H](OC)[C@H]2C[C@@H]4[C@@H]1[C@H]2O`: the GI50 (with A549; in the test on DU-145; with KB; in test [1]) was more than 20 µM in each case. Further, the RatioGI50 in test [2] is reported as more than 20.

Turning to `CCN1C[C@]2(COC)[C@H](O)C[C@H](OC(C)=O)[C@]34C1[C@@](O)([C@@H](OC)[C@H]23)[C@@]1(O)C[C@H](OC)[C@H]2C[C@@H]4[C@@H]1[C@H]2OC(C)=O`, the 50% growth inhibitory concentration (GI50) (in the test on A549; with DU-145; in the test with KB; in test [1]) was more than 20 µM in each case. The RatioGI50 in test [2] was more than 20.

Take `CCN1C[C@]2(COC)[C@H](O)C[C@H](O)[C@]34C1[C@@](O)([C@@H](OC)[C@H]23)[C@@]1(O)C[C@H](OC)[C@H]2C[C@@H]4[C@@H]1[C@H]2OC(=O)c1ccccc1`: the concentration for 50% growth inhibition (GI50) (in the test on A549; in the test with DU-145; in the test with KB; in test [1]) was more than 20 µM each time. The RatioGI50 in test [2] was more than 20.

On to `CCN1C[C@]2(COC)CC[C@H](OC(=O)c3ccc([N+](=O)[O-])cc3)[C@]34C1[C@@](O)([C@@H](OC)[C@H]23)[C@@]1(O)C[C@H](OC)[C@H]2C[C@@H]4[C@@H]1[C@H]2OC(=O)c1ccc([N+](=O)[O-])cc1`, for which the GI50 (with A549; in the test with DU-145; with KB; in test [1]) was more than 20 µM throughout. Further, in test [2], the RatioGI50 was more than 20.

`CCN1C[C@]2(COC)CC[C@H](OC(=O)c3ccc([N+](=O)[O-])cc3)[C@]34C1[C@@](O)([C@@H](OC)[C@H]23)[C@@]1(O)C[C@H](OC)[C@H]2C[C@@H]4[C@@H]1[C@H]2O`: the GI50 (in the test with A549; with DU-145; in the test on KB; in test [1]) was more than 20 µM throughout. In addition, the RatioGI50 in test [2] is given as more than 20.

`CCN1C[C@]2(COC)CC[C@H](OC(=O)c3ccc(C(F)(F)F)cc3)[C@]34C1[C@@](O)([C@@H](OC)[C@H]23)[C@@]1(O)C[C@H](OC)[C@H]2C[C@@H]4[C@@H]1[C@H]2O`: the GI50 (with A549; with DU-145; with KB; in test [1]) was more than 20 µM throughout. Also, in test [2], the RatioGI50 is on record as more than 20.

For `CCN1C2OC3CCC2(COC)[C@H]2[C@H](OC)[C@]4(O)C1[C@@]32[C@@H]1C[C@H]2[C@H](O)[C@@H]1[C@]4(O)C[C@@H]2OC`, the GI50 (in the test with A549; in the test with DU-145; in the test on KB; in test [1]) was more than 20 µM throughout. In addition, the RatioGI50 in test [2] is recorded as more than 20.

For `CCN1C[C@]2(COC)[C@H](O)C[C@H](O)[C@]34C1[C@@](O)([C@@H](O)[C@H]23)[C@@]1(O)C[C@H](OC)[C@H]2C[C@@H]4[C@@H]1[C@H]2O`, the concentration for 50% growth inhibition (GI50) (in the test with A549; in the test on DU-145; in the test with KB; in test [1]) was more than 20 µM throughout. In addition, in test [2], the RatioGI50 was more than 20.

With `CCN1C[C@]2(COC(=O)c3ccccc3N)CC[C@H](OC)[C@]34C1[C@@](O)([C@@H](OC)[C@H]23)[C@@]1(O)C[C@H](OC)[C@H]2C[C@@H]4[C@@H]1[C@H]2OC(C)=O`, the 50% growth inhibitory concentration (GI50) (in the test with A549; in the test with DU-145; with KB; in test [1]) was more than 20 µM each time. Also, the RatioGI50 in test [2] is recorded as more than 20.

With `CCN1C[C@]2(COC)CC[C@H](OC)[C@]34C1[C@@](O)([C@@H](OC)[C@H]23)[C@@]1(O)C[C@H](OC)[C@H]2C[C@@H]4[C@@H]1[C@H]2OC(C)=O`, the GI50 (in the test with A549; with DU-145; in the test on KB; in test [1]) was more than 20 µM each time. Moreover, in test [2], the RatioGI50 is listed as more than 20.

As to `CCN1C[C@]2(COC)CC[C@H](O)[C@]34C1[C@@](O)([C@@H](OC)[C@H]23)[C@@]1(O)C[C@H](OC)[C@H]2C[C@@H]4[C@@H]1[C@H]2OC(C)=O`, the GI50 (in the test on A549; in the test with DU-145; with KB; in test [1]) was more than 20 µM each time. For the same molecule, the RatioGI50 in test [2] is given as more than 20.

`CCN1C[C@]2(COC)[C@H](O)C[C@H](OC)[C@@]34[C@@H]5C[C@@]6(O)[C@H](OC(=O)c7ccccc7)[C@@H]5[C@@](OC(C)=O)([C@@H]([C@H](OC)[C@H]23)[C@@H]14)[C@@H](O)[C@@H]6OC` [ACONITINE]: the concentration for 50% growth inhibition (GI50) (with A549; with DU-145; in the test on KB; in test [1]) was more than 20 µM throughout. Further, the RatioGI50 in test [2] is given as more than 20.

On to `C=C1[C@@H](OC(C)=O)[C@]23C[C@@H]1[C@@H](O)C[C@H]2[C@@]12C4C3C[C@@H]1[C@@]1(C)CC[C@H]2OC1N4CC` [DEHYDROLUCIDUSCULINE], for which the concentration for 50% growth inhibition (GI50) (with A549; in the test on DU-145; in the test with KB; in test [1]) was more than 20 µM each time. For the same molecule, the RatioGI50 in test [2] was more than 20.

Take `CCN1C[C@]2(COC)CC[C@H](O)[C@]34C1[C@@](O)([C@@H](OC)[C@H]23)[C@@]1(O)C[C@H](OC)[C@H]2C[C@@H]4[C@@H]1[C@H]2OC` [DELSOLINE]: the 50% growth inhibitory concentration (GI50) (in the test with A549; in the test with DU-145; with KB; in test [1]) was more than 20 µM throughout. In addition, in test [2], the RatioGI50 is recorded as more than 20.

As to `CCN1C[C@]2(COC)CC[C@H](OC)[C@]34C1C([C@H](OC)[C@H]23)[C@]1(OC(C)=O)[C@H]2[C@@H](OC(=O)c3ccccc3)[C@](O)(C[C@H]24)[C@@H](OC)[C@@H]1O` [DEOXYACONITINE], the GI50 (in the test on A549; in the test on DU-145; in the test with KB; in test [1]) was more than 20 µM throughout. Further, the RatioGI50 in test [2] is more than 20.
